Measured values collected from several papers.
Target: Histone deacetylase 1 (HDAC1, Homo sapiens, UniProt Q13547)

| Compound | observed | action | method | quantity | value |
| --- | --- | --- | --- | --- | --- |
| CCCON(Cc1ccc(C(=O)NO)cc1)C(=O)Nc1ccccc1 | enzyme activity | inhibitor | fluorescence | IC50 | 742 nM |
| CCC[C@H](NC(=O)C1CN(C)C1)c1ncc(-c2cc3ccccc3nc2OC)[nH]1 | enzyme activity | inhibitor | fluorescence | IC50 | 280 nM |
| O=C(NO)c1ccc(NC(=O)C2(c3ccccc3)CCOCC2)c(F)c1 | enzyme activity | inhibitor | – | IC50 | 73 nM |
| O=C(CCCCCCC(=O)Nc1ccc([C@H]2O[C@@H](CSc3nc(-c4ccccc4)c(-c4ccccc4)o3)C[C@@H](c3ccc(CO)cc3)O2)cc1)NO | cell-free assay | – | – | Kd | > 30200 nM |
| O=C(NO)c1ccc(NC(=O)C2(c3ccc(C(F)(F)F)c(F)c3)CCCC2)cc1 | enzyme activity | inhibitor | – | IC50 | 222 nM |
| CCCON(Cc1ccc(C(=O)NO)cc1)C(=O)Nc1ccc(N(C)C)cc1 | enzyme activity | inhibitor | fluorescence | IC50 | 715 nM |
| C=CCC[C@@H]1NC(=O)[C@H]2CCCN2C(=O)[C@H](Cc2ccccc2)NC(=O)C(C)(C)NC1=O | enzyme activity | inhibitor | – | IC50 | > 300000 nM |
| C/C=C1\NC(=O)[C@H]2CSSCC/C=C/[C@H](CC(=O)N[C@H](C(C)C)C(=O)N2)OC(=O)[C@H](C(C)C)NC1=O | cell-free assay | – | – | Kd | 3.17 nM |
| Cc1nc2ccccc2n1Cc1ccc(C(=O)NO)cn1 | enzyme activity | inhibitor | – | IC50 | 27900 nM |
| CCCC[C@H](NC(=O)C1CN(C)C1)c1ncc(-c2cc3ccccc3nc2OC)[nH]1 | enzyme activity | inhibitor | – | IC50 | 68 nM |
| CC(C)C[C@H]1CC(=O)N[C@@H](C)C(=O)N[C@@H](CCCCCC(=O)O)C(=O)N[C@@H](Cc2c[nH]c3ccccc23)C(=O)N1 | enzyme activity | inhibitor | – | IC50 | 100 nM |
| O=C(NO)c1ccc(NC(=O)C2(c3ccc(Cl)cc3)CCCC2)c(F)c1 | enzyme activity | inhibitor | – | IC50 | 774 nM |
